No end group written: not given here.
What was measured:
plasma glucose = format: in vivo, people with type 2 diabetes
Method in brief: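 Clamp performed about 48 h after the 13th dose, with four 30-min target PG levels. AUC of glucose infusion rate computed at each level. Fasting PG measured on the morning of the day before the clamp. Recovery defined as PG ≥4.0 mmol/L, timed from termination of the insulin infusion at nadir; spontaneous recovery meant reaching this <40 min.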

[1] = test system: people with type 2 diabetes; format: in vivo
Method in brief: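 Stepwise hypoglycaemic clamp about 48 h after the 13th weekly s.c. dose; participants fasted (water allowed), supine or semi-supine, with 30-min target PG plateaux. At each target level, symptoms were scored on the Edinburgh Hypoglycaemia Scale and recognition recorded as a yes/no answer to "Do you feel hypo?".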

[2] = test system: people with type 2 diabetes; assay: Vital signs during the hypoglycaemic clamp; format: in vivo
Method in brief: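 Heart rate and systolic and diastolic BP recorded at each 30-min target PG level of the stepwise hypoglycaemic clamp. Each value is the mean of two readings, at 0 and 30 min. The clamp was run about 48 h after the 13th weekly s.c. dose, with participants fasted and supine or semi-supine.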

[3] = test system: people with type 2 diabetes; assay: Safety assessments; format: in vivo
Method in brief: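 Treatment-emergent adverse events counted from baseline to the follow-up visit: those starting on or after the first treatment day and no later than follow-up. Dosing was once-weekly s.c. self-injection for 13 doses per crossover period (0.25, 0.5, then 1.0 mg escalation; placebo volume-matched). Follow-up was in the final week of the second 5-week sampling period.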

[4] = test system: counterregulatory responses to hypoglycaemia; details: cited from earlier work
[5] = LEADER trial; cited from earlier work
[6] = once-weekly s.c. treatment, 13 doses

With `CC[C@H](C)[C@H](NC(=O)[C@H](Cc1ccccc1)NC(=O)[C@H](CCC(=O)O)NC(=O)[C@H](CCCCNC(=O)COCCOCCNC(=O)COCCOCCNC(=O)CC[C@H](NC(=O)CCCCCCCCCCCCCCCCC(=O)O)C(=O)O)NC(=O)[C@H](C)NC(=O)[C@H](C)NC(=O)[C@H](CCC(N)=O)NC(=O)CNC(=O)[C@H](CCC(=O)O)NC(=O)[C@H](CC(C)C)NC(=O)[C@H](Cc1ccc(O)cc1)NC(=O)[C@H](CO)NC(=O)[C@H](CO)NC(=O)[C@@H](NC(=O)[C@H](CC(=O)O)NC(=O)[C@H](CO)NC(=O)[C@@H](NC(=O)[C@H](Cc1ccccc1)NC(=O)[C@@H](NC(=O)CNC(=O)[C@H](CCC(=O)O)NC(=O)C(C)(C)NC(=O)[C@@H](N)Cc1cnc[nH]1)[C@@H](C)O)[C@@H](C)O)C(C)C)C(=O)N[C@@H](C)C(=O)N[C@@H](Cc1c[nH]c2ccccc12)C(=O)N[C@@H](CC(C)C)C(=O)N[C@H](C(=O)N[C@@H](CCCNC(=N)N)C(=O)NCC(=O)N[C@@H](CCCNC(=N)N)C(=O)NCC(=O)O)C(C)C` [semaglutide] the “Time to reach recovery (PG ≥4.0 mmol/L)” value (plasma glucose; geometric mean) was 44 min, the “Proportion of participants who recovered spontaneously” value (plasma glucose; reaching PG ≥4.0 mmol/L < 40 minutes after termination of the insulin infusion at nadir) was ~ 50% and the “Estimated mean hypoglycaemic symptom score vs placebo” value ([1]; Edinburgh Hypoglycaemia Scale, target PG level 5.5 mmol/L) was “No difference”. The “Effect on cognitive function” value ([1]; Trail Making-B, Digit Symbol Substitution, Four-Choice Reaction Time tests, all PG levels) was “no effect”, the “Hypoglycaemia recognition, answer to "Do you feel hypo?"” value ([1]; target level 5.5 mmol/L) was “all participants answered “no”” and the “Response to hypoglycaemia for heart rate, systolic or diastolic BP vs placebo” value [2] was “no systematic differences”. The “Severity of adverse events” value ([3]; all events, both treatments) was “mild or moderate”, the “Clinical laboratory assessments (including amylase, lipase and calcitonin), physical examination or ECG” value ([3]; baseline to follow-up) was “No safety findings” and the “Development of anti-semaglutide antibodies” value ([3]; baseline to follow-up) was “no participant developed anti‐semaglutide antibodies”. For the same compound, the “Deaths or pancreatitis cases” value ([3]; during the trial) was “No deaths or pancreatitis cases”, the “Diastolic BP, mean (SD) change from baseline to end-of-treatment” value [3, 6] was −2 [10] mm Hg and the “Heart rate, mean (SD) change from baseline to end-of-treatment” value [3, 6] was 6 [8] beats/min. For the same compound, the “Systolic BP, mean (SD) change from baseline to end-of-treatment” value [3, 6] was −8 [16] mm Hg.

For “Native GLP‐1: incretin hormone secreted by intestinal L cells in response to food intake (HAEGTFTSDVSSYLEGQAAKEFIAWLVKGR; ends and bridges not checked; UniProt P01275 98-127, looked up)”, the “Effect on the response to hypoglycaemia” value ([4]; healthy volunteers) is listed as “no effect”.

In the case of “liraglutide: GLP‐1 receptor agonist with a similar structure to semaglutide but a different pharmacokinetic profile”, the “Effect on the counterregulatory responses to hypoglycaemia” value [4] is listed as “no effect” and the “Incidence of severe hypoglycaemia compared with placebo” value [5] is listed as “statistically significantly lower”.

— publication PMC6221089 (Diabetes, Obesity & Metabolism, 2018)
